Assays:
HOP-62 [1] = test: Cytotoxicity against human HOP62 cells; type: cell-based
Summary of the method: (§1)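 NCI 60 human tumour cell line screen, second stage at five concentrations (100, 10, 1.0, 0.1 and 0.01 μM). Continuous drug exposure for 48 h, with cell growth estimated by sulforhodamine B protein staining. GI50 is the drug concentration giving a 50% reduction in net protein increase relative to control cells over the incubation.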

SK-OV-3 [2] = test: Anticancer activity against human SKOV3 cells after 48 hrs by sulforhodamine B assay; type: functional; settings: SK-OV-3, 48 h
Summary of the method: (§2)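 NCI 60-cell-line in vitro screen, second stage: five concentration levels (100, 10, 1.0, 0.1 and 0.01 μM) with 48 h continuous drug exposure. Cell growth was estimated by sulforhodamine B protein staining. GI50 is the drug concentration that gives a 50% reduction in net protein increase relative to control cells over the incubation.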

K562 = test: Anticancer activity against human K562 cells after 48 hrs by sulforhodamine B assay; type: functional; settings: K562, 48 h; summary of the method: as §2
OVCAR-3 [3] = test: Cytotoxicity against human OVCAR3 cells; type: cell-based; summary of the method: as §1
ACHN [4] = test: Cytotoxicity against human ACHN cells; type: cell-based; summary of the method: as §1
HT-29 [5] = test: Cytotoxicity against human HT-29 cells; type: cell-based; summary of the method: as §1
ACHN [6] = test: Anticancer activity against human ACHN cells after 48 hrs by sulforhodamine B assay; type: functional; summary of the method: as §2
UACC-257 [7] = test: Cytotoxicity against human UACC257 cells; type: cell-based
Summary of the method: (§3)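 NCI 60 human tumour cell line screen; five concentration levels (100, 10, 1.0, 0.1 and 0.01 μM), 48 h continuous drug exposure. Cell growth estimated by sulforhodamine B (SRB) protein staining. GI50 taken as the drug concentration giving a 50% reduction in net protein increase relative to control cells over the incubation.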

SK-OV-3 [8] = test: Cytotoxicity against human SKOV3 cells; type: cell-based; summary of the method: as §1
LOX IMVI = test: Cytotoxicity against human LOXIMVI cells; type: cell-based; summary of the method: as §1
MDA-MB-231 = test: Cytotoxicity against human MDA-MB-231 cells; type: cell-based; summary of the method: as §1
T47D = test: Cytotoxicity against human T47D cells; type: cell-based; summary of the method: as §3
SK-MEL-28 [9] = test: Cytotoxicity against human SK-MEL-28 cells; type: cell-based; summary of the method: as §1
HCT-15 = test: Anticancer activity against human HCT15 cells after 48 hrs by sulforhodamine B assay; type: functional; settings: HCT-15, 48 h; summary of the method: as §2
PC-3 [10] = test: Cytotoxicity against human PC3 cells; type: cell-based; summary of the method: as §1
SW-620 [11] = test: Cytotoxicity against human SW620 cells; type: cell-based; summary of the method: as §3
EKVX = test: Anticancer activity against human EKVX cells after 48 hrs by sulforhodamine B assay; type: functional; summary of the method: as §2
SK-MEL-2 = test: Anticancer activity against human SK-MEL-2 cells after 48 hrs by sulforhodamine B assay; type: functional; settings: SK-MEL-2, 48 h; summary of the method: as §2
NCI-H322M = test: Anticancer activity against human NCI-H322M cells after 48 hrs by sulforhodamine B assay; type: functional; summary of the method: as §2
OVCAR-4 = test: Cytotoxicity against human OVCAR4 cells; type: cell-based; summary of the method: as §1
M14 = test: Cytotoxicity against human M14 cells; type: cell-based; summary of the method: as §1
A498 = test: Cytotoxicity against human A498 cells; type: cell-based; summary of the method: as §1
DU-145 = test: Cytotoxicity against human DU145 cells; type: cell-based; summary of the method: as §1
MDA-MB-468 = test: Anticancer activity against human MDA-MB-468 cells after 48 hrs by sulforhodamine B assay; type: functional; settings: MDA-MB-468, 48 h; summary of the method: as §2
OVCAR-8 [12] = test: Cytotoxicity against human OVCAR8 cells; type: cell-based; summary of the method: as §1
IGROV-1 = test: Anticancer activity against human IGROV1 cells after 48 hrs by sulforhodamine B assay; type: functional; settings: IGROV-1, 48 h; summary of the method: as §2
UO-31 = test: Anticancer activity against human UO31 cells after 48 hrs by sulforhodamine B assay; type: functional; settings: UO-31, 48 h
Summary of the method: (§4)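 NCI 60-cell-line screen, second stage. Five concentration levels (100, 10, 1.0, 0.1 and 0.01 μM), 48 h continuous drug exposure. Cell growth was estimated by sulforhodamine B protein staining. GI50 is the concentration giving a 50% reduction in net protein increase relative to control cells over the drug incubation. Compounds entered this stage after an earlier single-dose screen.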

TK-10 = test: Anticancer activity against human TK10 cells after 48 hrs by sulforhodamine B assay; type: functional; settings: TK-10, 48 h; summary of the method: as §4
HT-29 [13] = test: Anticancer activity against human HT-29 cells after 48 hrs by sulforhodamine B assay; type: functional; settings: HT-29, 48 h; summary of the method: as §2
UACC-257 [14] = test: Anticancer activity against human UACC257 cells after 48 hrs by sulforhodamine B assay; type: functional; settings: UACC-257, 48 h; summary of the method: as §4
RXF 393 = test: Anticancer activity against human RXF393 cells after 48 hrs by sulforhodamine B assay; type: functional; settings: RXF 393, 48 h; summary of the method: as §2
KM12 = test: Cytotoxicity against human KM12 cells; type: cell-based; summary of the method: as §1
CCRF-CEM = test: Anticancer activity against human CCRF-CEM cells after 48 hrs by sulforhodamine B assay; type: functional; summary of the method: as §2
HOP-62 [15] = test: Anticancer activity against human HOP62 cells after 48 hrs by sulforhodamine B assay; type: functional; settings: HOP-62, 48 h; summary of the method: as §2
U-251 = test: Cytotoxicity against human U251 cells; type: cell-based; summary of the method: as §3
SNB-19 [16] = test: Cytotoxicity against human SNB19 cells; type: cell-based; summary of the method: as §3
NCI-H23 = test: Anticancer activity against human NCI-H23 cells after 48 hrs by sulforhodamine B assay; type: functional; settings: NCI-H23, 48 h; summary of the method: as §2
HL-60(TB) = test: Cytotoxicity against human HL-60(TB) cells; type: cell-based; summary of the method: as §1
SK-MEL-28 [17] = test: Anticancer activity against human SK-MEL-28 cells after 48 hrs by sulforhodamine B assay; type: functional; settings: SK-MEL-28, 48 h; summary of the method: as §2
A549 = test: Anticancer activity against human A549 cells after 48 hrs by sulforhodamine B assay; type: functional; settings: A549, 48 h; summary of the method: as §2
HCT-116 = test: Cytotoxicity against human HCT116 cells; type: cell-based; summary of the method: as §1
RPMI-8226 = test: Anticancer activity against human RPMI8226 cells after 48 hrs by sulforhodamine B assay; type: functional; settings: RPMI-8226, 48 h; summary of the method: as §2
OVCAR-3 [18] = test: Anticancer activity against human OVCAR3 cells after 48 hrs by sulforhodamine B assay; type: functional; settings: OVCAR-3, 48 h; summary of the method: as §2
786-0 = test: Cytotoxicity against human 786-0 cells; type: cell-based; summary of the method: as §1
BT-549 = test: Anticancer activity against human BT549 cells after 48 hrs by sulforhodamine B assay; type: functional; settings: BT-549, 48 h; summary of the method: as §2
OVCAR-8 [19] = test: Anticancer activity against human OVCAR8 cells after 48 hrs by sulforhodamine B assay; type: functional; settings: OVCAR-8, 48 h; summary of the method: as §2
SNB-19 [20] = test: Anticancer activity against human SNB19 cells after 48 hrs by sulforhodamine B assay; type: functional; settings: SNB-19, 48 h; summary of the method: as §2
NCI/ADR-RES = test: Cytotoxicity against human NCI/ADR-RES cells; type: cell-based; summary of the method: as §1
SK-MEL-5 = test: Anticancer activity against human SK-MEL-5 cells after 48 hrs by sulforhodamine B assay; type: functional; settings: SK-MEL-5, 48 h; summary of the method: as §2
SW-620 [21] = test: Anticancer activity against human SW620 cells after 48 hrs by sulforhodamine B assay; type: functional; settings: SW-620, 48 h; summary of the method: as §4
SN12C = test: Anticancer activity against human SN12C cells after 48 hrs by sulforhodamine B assay; type: functional; summary of the method: as §2
PC-3 [22] = test: Anticancer activity against human PC3 cells after 48 hrs by sulforhodamine B assay; type: functional; settings: PC-3, 48 h; summary of the method: as §2
OVCAR-5 = test: Cytotoxicity against human OVCAR5 cells; type: cell-based; summary of the method: as §1

Oc1ccc(Cc2ccc(O)c(C3CC(c4ccc(Cl)cc4)=NN3)c2)cc1C1CC(c2ccc(Cl)cc2)=NN1 (stereo not drawn)
LC50 (HOP-62 [1]): > 100 µM
GI50 (SK-OV-3 [2]): 4.43 µM
GI50 (K562): 1750 nM
LC50 (OVCAR-3 [3]): > 100 µM
LC50 (ACHN [4]): > 100 µM
LC50 (HT-29 [5]): > 100 µM
GI50 (ACHN [6]): 3.63 µM
LC50 (UACC-257 [7]): > 100 µM
LC50 (SK-OV-3 [8]): > 100 µM
LC50 (LOX IMVI): > 100 µM
LC50 (MDA-MB-231): > 100 µM
LC50 (T47D): > 100 µM
LC50 (SK-MEL-28 [9]): > 100 µM
GI50 (HCT-15): 2510 nM
LC50 (PC-3 [10]): > 100 µM
LC50 (SW-620 [11]): > 100 µM
GI50 (EKVX): 2770 nM
GI50 (SK-MEL-2): 3.23 µM
GI50 (NCI-H322M): 4.17 µM
LC50 (OVCAR-4): > 100 µM
LC50 (M14): > 100 µM
LC50 (A498): > 100 µM
LC50 (DU-145): > 100 µM
GI50 (MDA-MB-468): 3.5 µM
LC50 (OVCAR-8 [12]): > 100 µM
GI50 (IGROV-1): 4.11 µM
GI50 (UO-31): 3.04 µM
GI50 (TK-10): 5.34 µM
GI50 (HT-29 [13]): 7.25 µM
GI50 (UACC-257 [14]): 2560 nM
GI50 (RXF 393): 3.99 µM
LC50 (KM12): > 100 µM
GI50 (CCRF-CEM): 1940 nM
GI50 (HOP-62 [15]): 4.16 µM
LC50 (U-251): > 100 µM
LC50 (SNB-19 [16]): > 100 µM
GI50 (NCI-H23): 3.3 µM
LC50 (HL-60(TB)): > 100 µM
GI50 (SK-MEL-28 [17]): 9.84 µM
GI50 (A549): 2450 nM
LC50 (HCT-116): > 100 µM
GI50 (RPMI-8226): 5.09 µM
GI50 (OVCAR-3 [18]): 2590 nM
LC50 (786-0): > 100 µM
GI50 (BT-549): 4.78 µM
GI50 (OVCAR-8 [19]): 2460 nM
GI50 (SNB-19 [20]): 3.64 µM
LC50 (NCI/ADR-RES): > 100 µM
GI50 (SK-MEL-5): 3.36 µM
GI50 (SW-620 [21]): 3.29 µM
GI50 (SN12C): 2860 nM
GI50 (PC-3 [22]): 3.32 µM
LC50 (OVCAR-5): > 100 µM

Source: ChEMBL document CHEMBL1782042, “Efficient microwave-assisted synthesis and antitumor activity of novel 4,4'-methylenebis[2-(3-aryl-4,5-dihydro-1H-pyrazol-5-yl)phenols]” (Eur J Med Chem, 2011)
